From ChEMBL document CHEMBL1152820, “Plasmid-encoded ACC-4, an extended-spectrum cephalosporinase variant from Escherichia coli” (Antimicrob Agents Chemother, 2007)
Values after ≈ are worked out from the molar mass of the structure shown.

T1: Beta-lactamase ACC-4 (Escherichia coli, UniProt A4ZYU9)
T1 sequence (A4ZYU9 whole entry): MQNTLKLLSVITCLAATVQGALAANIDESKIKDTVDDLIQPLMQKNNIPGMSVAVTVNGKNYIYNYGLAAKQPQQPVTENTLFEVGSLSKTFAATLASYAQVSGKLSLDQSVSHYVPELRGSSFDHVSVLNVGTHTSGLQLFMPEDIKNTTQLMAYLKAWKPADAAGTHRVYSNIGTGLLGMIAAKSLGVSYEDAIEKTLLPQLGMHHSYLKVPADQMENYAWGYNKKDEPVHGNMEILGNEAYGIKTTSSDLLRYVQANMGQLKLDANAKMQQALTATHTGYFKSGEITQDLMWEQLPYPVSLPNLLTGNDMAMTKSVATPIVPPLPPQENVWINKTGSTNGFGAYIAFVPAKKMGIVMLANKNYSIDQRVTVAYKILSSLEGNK


Columns and labels:
Escherichia coli [1] = test: Antimicrobial activity against Escherichia coli MC4100 harboring pB-acc1 plasmid by agar dilution technique; type: functional
Escherichia coli [2] = test: Antimicrobial activity against Escherichia coli MC4100 harboring pB-acc4 plasmid by agar dilution technique; type: functional
Escherichia coli [3] = test: Antimicrobial activity against Escherichia coli MC4100 harboring pA-acc1 plasmid by agar dilution technique; type: functional
Escherichia coli [4] = test: Antimicrobial activity against Escherichia coli MC4100 harboring pA-acc4 plasmid by agar dilution technique; type: functional
Beta-lactamase ACC-4 = target: T1, Beta-lactamase ACC-4; test: Inhibition of Escherichia coli beta-lactamase ACC4
How it was run: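 ACC-4 from mid-log E. coli(pS18-d): sonicated, ultracentrifuged, Q-Sepharose flowthrough then S-Sepharose (0–0.6 M NaCl gradient, phosphate pH 6.8), >95% pure by SDS-PAGE.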

Escherichia coli [5] = test: Antimicrobial activity against Escherichia coli MC4100 harboring pBCSK plasmid by agar dilution technique; type: functional
Escherichia coli [6] = test: Antimicrobial activity against Escherichia coli MC4100 harboring pACYC184 plasmid by agar dilution technique; type: functional
Hafnia alvei [7] = test: Activity of Hafnia alvei beta-lactamase ACC-1 assessed as nmol of compound hydrolysis per ug of protein
Hafnia alvei [8] = test: Ratio of Vmax to Km for Hafnia alvei beta-lactamase ACC-1
Hafnia alvei [9] = test: Activity of Hafnia alvei beta-lactamase ACC-1
[10] = substrate: CO/N=C(\C(=O)N[C@@H]1C(=O)N2C(C(=O)O)=C(COC(C)=O)CS[C@H]12)c1csc(N)n1; test: (§1) Ratio of Kcat to Km for Escherichia coli beta-lactamase ACC4 by UV spectrophotometry
How it was run: (§2)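 ACC-4 purified from E. coli carrying pS18-d, grown to mid-log in broth with 100 μg/ml ampicillin. Sonicated, then Q-Sepharose and S-Sepharose chromatography (NaCl 0 to 0.6 M, phosphate pH 6.8), >95% pure. Substrate hydrolysis at 30°C, pH 7.0, followed by UV spectrophotometry. kcat and Km are means of four independent measurements.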

[11] = substrate: CO/N=C(\C(=O)N[C@@H]1C(=O)N2C(C(=O)[O-])=C(C[N+]3(C)CCCC3)CS[C@H]12)c1csc(N)n1; test: as §1; how it was run: as §2
[12] = substrate: CC(C)(O/N=C(\C(=O)N[C@@H]1C(=O)N2C(C(=O)[O-])=C(C[n+]3ccccc3)CS[C@H]12)c1csc(N)n1)C(=O)O; test: as §1; how it was run: as §2
[13] = substrate: CCN1CCN(C(=O)N[C@@H](C(=O)N[C@@H]2C(=O)N3[C@@H]2SC(C)(C)[C@@H]3C(=O)O)c2ccccc2)C(=O)C1=O; test: as §1; how it was run: as §2
[14] = substrate: CC(=O)OCC1=C(C(=O)O)N2C(=O)[C@@H](NC(=O)Cc3cccs3)[C@H]2SC1; test: as §1; how it was run: as §2
[15] = substrate: CC1(C)S[C@@H]2[C@H](NC(=O)Cc3ccccc3)C(=O)N2[C@H]1C(=O)O; test: as §1; how it was run: as §2
[16] = substrate: CO/N=C(\C(=O)N[C@@H]1C(=O)N2C(C(=O)O)=C(COC(C)=O)CS[C@H]12)c1csc(N)n1; test: (§3) Activity of Escherichia coli beta-lactamase ACC4 by UV spectrophotometry; how it was run: as §2
[17] = substrate: CO[C@@]1(NC(=O)Cc2cccs2)C(=O)N2C(C(=O)O)=C(COC(N)=O)CS[C@@H]21; test: as §3; how it was run: as §2
[18] = substrate: CO/N=C(\C(=O)N[C@@H]1C(=O)N2C(C(=O)[O-])=C(C[N+]3(C)CCCC3)CS[C@H]12)c1csc(N)n1; test: as §3; how it was run: as §2
[19] = substrate: CC(C)(O/N=C(\C(=O)N[C@@H]1C(=O)N2C(C(=O)[O-])=C(C[n+]3ccccc3)CS[C@H]12)c1csc(N)n1)C(=O)O; test: as §3; how it was run: as §2
[20] = substrate: CCN1CCN(C(=O)N[C@@H](C(=O)N[C@@H]2C(=O)N3[C@@H]2SC(C)(C)[C@@H]3C(=O)O)c2ccccc2)C(=O)C1=O; test: as §3; how it was run: as §2
[21] = substrate: CC(=O)OCC1=C(C(=O)O)N2C(=O)[C@@H](NC(=O)Cc3cccs3)[C@H]2SC1; test: as §3; how it was run: as §2
[22] = substrate: CC1(C)S[C@@H]2[C@H](NC(=O)Cc3ccccc3)C(=O)N2[C@H]1C(=O)O; test: as §3; how it was run: as §2

Row | Molecule | MIC (Escherichia coli [1]) [µg/mL] | MIC (Escherichia coli [2]) [µg/mL] | MIC (Escherichia coli [3]) [µg/mL] | MIC (Escherichia coli [4]) [µg/mL] | MIC (Escherichia coli [5]) [µg/mL] | MIC (Escherichia coli [6]) [µg/mL] | also measured
1 | CO/N=C(\C(=O)N[C@@H]1C(=O)N2C(C(=O)[O-])=C(C[N+]3(C)CCCC3)CS[C@H]12)c1csc(N)n1 | 0.12 (≈ 0.25 µM) | 0.25 (≈ 0.52 µM) | 0.12 (≈ 0.25 µM) | 0.12 (≈ 0.25 µM) |  |  | 
2 | C[C@]1(/C=C\C#N)[C@H](C(=O)O)N2C(=O)C[C@H]2S1(=O)=O |  |  |  |  |  |  | IC50 (Beta-lactamase ACC-4): 10300 nM
3 | CC1(C)S[C@@H]2[C@H](NC(=O)[C@H](N)c3ccc(O)cc3)C(=O)N2[C@H]1C(=O)O [AMOXICILLIN] | > 512 | > 512 | > 512 | > 512 | 4 (≈ 10.9 µM) | 4 (≈ 10.9 µM) | 
4 | C[C@H]1[C@H](NC(=O)/C(=N\OC(C)(C)C(=O)O)c2csc(N)n2)C(=O)N1S(=O)(=O)O [AZTREONAM] | 1 (≈ 2.3 µM) | 2 (≈ 4.59 µM) | 0.5 (≈ 1.15 µM) | 2 (≈ 4.59 µM) |  |  | IC50 (Beta-lactamase ACC-4): 32 nM
5 | N[C@@H](C(=O)N[C@@H]1C(=O)N2C(C(=O)O)=C(Cl)CS[C@H]12)c1ccccc1 [CEFACLOR ANHYDROUS] | > 512 | > 512 | > 512 | > 512 | 2 (≈ 5.44 µM) | 2 (≈ 5.44 µM) | 
6 | CO/N=C(\C(=O)N[C@@H]1C(=O)N2C(C(=O)O)=C(COC(C)=O)CS[C@H]12)c1csc(N)n1 [CEFOTAXIME] | 16 (≈ 35.1 µM) | 64 (≈ 141 µM) | 8 (≈ 17.6 µM) | 32 (≈ 70.3 µM) | ≤ 0.06 | ≤ 0.06 | Vmax (Hafnia alvei [7]): < 0.01 nmol/min/µg
7 | CO[C@@]1(NC(=O)C2SC(=C(C(N)=O)C(=O)O)S2)C(=O)N2C(C(=O)O)=C(CSc3nnnn3C)CS[C@@H]21 (stereo partly drawn) [CEFOTETAN] | 1 (≈ 1.74 µM) | 1 (≈ 1.74 µM) | 1 (≈ 1.74 µM) | 1 (≈ 1.74 µM) | 0.5 (≈ 0.869 µM) | 0.5 (≈ 0.869 µM) | 
8 | CO[C@@]1(NC(=O)Cc2cccs2)C(=O)N2C(C(=O)O)=C(COC(N)=O)CS[C@@H]21 [CEFOXITIN] | 4 (≈ 9.36 µM) | 4 (≈ 9.36 µM) | 4 (≈ 9.36 µM) | 4 (≈ 9.36 µM) | 2 (≈ 4.68 µM) | 2 (≈ 4.68 µM) | Vmax (Hafnia alvei [7]): < 0.002 nmol/min/µg
9 | CC(C)(O/N=C(\C(=O)N[C@@H]1C(=O)N2C(C(=O)[O-])=C(C[n+]3ccccc3)CS[C@H]12)c1csc(N)n1)C(=O)O [CEFTAZIDIME] | 128 (≈ 234 µM) | 512 (≈ 937 µM) | 32 (≈ 58.5 µM) | 256 (≈ 468 µM) | 0.25 (≈ 0.457 µM) | 0.25 (≈ 0.457 µM) | Vmax/Km (Hafnia alvei [8]): < 0.01; Vmax (Hafnia alvei [7]): < 0.025 nmol/min/µg; Km (Hafnia alvei [9]): 17 µM
10 | CO/N=C(\C(=O)N[C@@H]1C(=O)N2C(C(=O)O)=C(CSc3nc(=O)c(O)nn3C)CS[C@H]12)c1csc(N)n1 [CEFTRIAXONE] | 32 (≈ 57.7 µM) | 128 (≈ 231 µM) | 16 (≈ 28.9 µM) | 32 (≈ 57.7 µM) | 0.12 (≈ 0.216 µM) | 0.12 (≈ 0.216 µM) | 
11 | CO/N=C(\C(=O)N[C@@H]1C(=O)N2C(C(=O)O)=C(COC(N)=O)CS[C@H]12)c1ccco1 [CEFUROXIME] | 128 (≈ 302 µM) | > 512 | 128 (≈ 302 µM) | > 512 | 1 (≈ 2.36 µM) | 1 (≈ 2.36 µM) | 
12 | CC(=O)OCC1=C(C(=O)O)N2C(=O)[C@@H](NC(=O)Cc3cccs3)[C@H]2SC1 [CEPHALOTHIN] | > 512 | > 512 | > 512 | > 512 | 2 (≈ 5.04 µM) | 2 (≈ 5.04 µM) | 
13 | Cc1onc(-c2ccccc2Cl)c1C(=O)N[C@@H]1C(=O)N2[C@@H]1SC(C)(C)[C@@H]2C(=O)O [CLOXACILLIN] |  |  |  |  |  |  | IC50 (Beta-lactamase ACC-4): 26 nM
14 | CCN1CCN(C(=O)N[C@@H](C(=O)N[C@@H]2C(=O)N3[C@@H]2SC(C)(C)[C@@H]3C(=O)O)c2ccccc2)C(=O)C1=O [PIPERACILLIN] | 256 (≈ 495 µM) | 128 (≈ 247 µM) | 64 (≈ 124 µM) | 32 (≈ 61.8 µM) | 0.5 (≈ 0.966 µM) | 0.5 (≈ 0.966 µM) | Vmax/Km (Hafnia alvei [8]): 0.12; Vmax (Hafnia alvei [7]): 0.17 nmol/min/µg; Km (Hafnia alvei [9]): 1.4 µM
15 | Beta-lactamase ACC-4 (Escherichia coli), A4ZYU9 (protein) MQNTLKLLSVITCLAATVQGALAANIDESKIKDTVDDLIQPLMQKNNIPGMSVAVTVNGKNYIYNYGLAAKQPQQPVTENTLFEVGSLSKTFAATLASYAQVSGKLSLDQSVSHYVPELRGSSFDHVSVLNVGTHTSGLQLFMPEDIKNTTQLMAYLKAWKPADAAGTHRVYSNIGTGLLGMIAAKSLGVSYEDAIEKTLLPQLGMHHSYLKVPADQMENYAWGYNKKDEPVHGNMEILGNEAYGIKTTSSDLLRYVQANMGQLKLDANAKMQQALTATHTGYFKSGEITQDLMWEQLPYPVSLPNLLTGNDMAMTKSVATPIVPPLPPQENVWINKTGSTNGFGAYIAFVPAKKMGIVMLANKNYSIDQRVTVAYKILSSLEGNK |  |  |  |  |  |  | kcat/Km [10]: 290000 M⁻¹ s⁻¹; kcat/Km [11]: 2000 M⁻¹ s⁻¹; kcat/Km [12]: 100000 M⁻¹ s⁻¹; kcat/Km [13]: 120000 M⁻¹ s⁻¹; kcat/Km [14]: 3.2e+06 M⁻¹ s⁻¹; kcat/Km [15]: 160000 M⁻¹ s⁻¹; Km [16]: 9.4 µM; kcat [16]: 2.7 s⁻¹; kcat [17]: < 0.01 s⁻¹; Km [18]: 73 µM; kcat [18]: 0.14 s⁻¹; Km [19]: 15 µM; kcat [19]: 1.5 s⁻¹; Km [20]: 1.1 µM; kcat [20]: 0.13 s⁻¹; Km [21]: 30 µM; kcat [21]: 96 s⁻¹; Km [22]: 3.8 µM; kcat [22]: 0.59 s⁻¹
